Results published in ChEMBL document CHEMBL4152256, “Structure-activity relationship of new antimalarial 1-aryl-3-susbtituted propanol derivatives: Synthesis, preliminary toxicity profiling, parasite life cycle stage studies, target exploration, and targeted delivery” (Eur J Med Chem, 2018).

Key:
[1] = Selectivity index, ratio of CC50 for human HepG2A16 cells by MTT assay to IC50 for multidrug-resistant Plasmodium falciparum FCR-3; format: toxicity; conditions: HepG2A16 cells, read-out: Ratio CC50/IC50
How it was run: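 HepG2-A16 human hepatoma cells were tested by MTT viability assay to give CC50. Blood-stage activity was measured against the multidrug-resistant P. falciparum FCR-3 strain by [3H]-hypoxanthine incorporation to give IC50. SI = CC50 HepG2 / FCR-3 IC50.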

[2] = Genotoxicity in Salmonella typhimurium TA1535 harboring pSK1002 assessed as survival at 0.008 mg/ml in presence of Sprague-Dawley rat liver S9 fraction after by SOS/umu assay relative to control; format: toxicity, organism-based; conditions: salmonella enterica subsp. enterica serovar typhimurium, read-out: Survival
[3] = Genotoxicity in Salmonella typhimurium TA1535 harboring pSK1002 assessed as umu gene induction at 0.004 mg/ml in presence of Sprague-Dawley rat liver S9 fraction after by SOS/umu assay relative to control; format: toxicity, organism-based; conditions: salmonella enterica subsp. enterica serovar typhimurium, read-out: FC
[4] = Genotoxicity in Salmonella typhimurium TA1535 harboring pSK1002 assessed as survival at 0.008 mg/ml in absence of Sprague-Dawley rat liver S9 fraction after by SOS/umu assay relative to control; format: toxicity, organism-based; conditions: salmonella enterica subsp. enterica serovar typhimurium, read-out: Survival
[5] = Genotoxicity in Salmonella typhimurium TA1535 harboring pSK1002 assessed as survival at 0.031 mg/ml in presence of Sprague-Dawley rat liver S9 fraction after by SOS/umu assay relative to control; format: toxicity, organism-based; conditions: salmonella enterica subsp. enterica serovar typhimurium, read-out: Survival
[6] = Genotoxicity in Salmonella typhimurium TA1535 harboring pSK1002 assessed as umu gene induction at 0.125 mg/ml in presence of Sprague-Dawley rat liver S9 fraction after by SOS/umu assay relative to control; format: toxicity, organism-based; conditions: salmonella enterica subsp. enterica serovar typhimurium, read-out: FC
[7] = Genotoxicity in Salmonella typhimurium TA1535 harboring pSK1002 assessed as umu gene induction at 0.031 mg/ml in presence of Sprague-Dawley rat liver S9 fraction after by SOS/umu assay relative to control; format: toxicity, organism-based; conditions: salmonella enterica subsp. enterica serovar typhimurium, read-out: FC
[8] = Genotoxicity in Salmonella typhimurium TA1535 harboring pSK1002 assessed as umu gene induction at 0.004 mg/ml in absence of Sprague-Dawley rat liver S9 fraction after by SOS/umu assay relative to control; format: toxicity, organism-based; conditions: salmonella enterica subsp. enterica serovar typhimurium, read-out: FC
[9] = Genotoxicity in Salmonella typhimurium TA1535 harboring pSK1002 assessed as umu gene induction at 0.016 mg/ml in absence of Sprague-Dawley rat liver S9 fraction after by SOS/umu assay relative to control; format: toxicity, organism-based; conditions: salmonella enterica subsp. enterica serovar typhimurium, read-out: FC
[10] = Genotoxicity in Salmonella typhimurium TA1535 harboring pSK1002 assessed as umu gene induction at 0.002 mg/ml in presence of Sprague-Dawley rat liver S9 fraction after by SOS/umu assay relative to control; format: toxicity, organism-based; conditions: salmonella enterica subsp. enterica serovar typhimurium, read-out: FC
[11] = Genotoxicity in Salmonella typhimurium TA1535 harboring pSK1002 assessed as survival at 0.125 mg/ml in presence of Sprague-Dawley rat liver S9 fraction after by SOS/umu assay relative to control; format: toxicity, organism-based; conditions: salmonella enterica subsp. enterica serovar typhimurium, read-out: Survival
[12] = Genotoxicity in Salmonella typhimurium TA1535 harboring pSK1002 assessed as umu gene induction at 0.031 mg/ml in absence of Sprague-Dawley rat liver S9 fraction after by SOS/umu assay relative to control; format: toxicity, organism-based; conditions: salmonella enterica subsp. enterica serovar typhimurium, read-out: FC
[13] = Cytotoxicity against human HepG2A16 cells by MTT assay; format: cell-based; conditions: HepG2A16 cells
How it was run: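 MTT viability assay on HepG2-A16 cells, giving CC50 values.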

[14] = Genotoxicity in Salmonella typhimurium TA1535 harboring pSK1002 assessed as umu gene induction at 0.002 mg/ml in absence of Sprague-Dawley rat liver S9 fraction after by SOS/umu assay relative to control; format: toxicity, organism-based; conditions: salmonella enterica subsp. enterica serovar typhimurium, read-out: FC
[15] = Genotoxicity in Salmonella typhimurium TA1535 harboring pSK1002 assessed as umu gene induction at 0.125 mg/ml in absence of Sprague-Dawley rat liver S9 fraction after by SOS/umu assay relative to control; format: toxicity, organism-based; conditions: salmonella enterica subsp. enterica serovar typhimurium, read-out: FC
[16] = Genotoxicity in Salmonella typhimurium TA1535 harboring pSK1002 assessed as umu gene induction at 0.016 mg/ml in presence of Sprague-Dawley rat liver S9 fraction after by SOS/umu assay relative to control; format: toxicity, organism-based; conditions: salmonella enterica subsp. enterica serovar typhimurium, read-out: FC
[17] = Genotoxicity in Salmonella typhimurium TA1535 harboring pSK1002 assessed as umu gene induction at 0.008 mg/ml in presence of Sprague-Dawley rat liver S9 fraction after by SOS/umu assay relative to control; format: toxicity, organism-based; conditions: salmonella enterica subsp. enterica serovar typhimurium, read-out: FC
[18] = Genotoxicity in Salmonella typhimurium TA1535 harboring pSK1002 assessed as survival at 0.004 mg/ml in presence of Sprague-Dawley rat liver S9 fraction after by SOS/umu assay relative to control; format: toxicity, organism-based; conditions: salmonella enterica subsp. enterica serovar typhimurium, read-out: Survival
[19] = system: Plasmodium falciparum; test: Antiplasmodial activity against chloroquine-sensitive Plasmodium falciparum 3D7 by [3H]-hypoxanthine incorporation assay; format: functional, organism-based; conditions: Plasmodium falciparum, 3D7
How it was run: (§1)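 Blood-stage P. falciparum 3D7 and FCR-3 were tested by a modified [3H]-hypoxanthine incorporation assay. Chloroquine was the reference in all runs.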

[20] = Genotoxicity in Salmonella typhimurium TA1535 harboring pSK1002 assessed as umu gene induction at 0.001 mg/ml in presence of Sprague-Dawley rat liver S9 fraction after by SOS/umu assay relative to control; format: toxicity, organism-based; conditions: salmonella enterica subsp. enterica serovar typhimurium, read-out: FC
[21] = Genotoxicity in Salmonella typhimurium TA1535 harboring pSK1002 assessed as survival at 0.004 mg/ml in absence of Sprague-Dawley rat liver S9 fraction after by SOS/umu assay relative to control; format: toxicity, organism-based; conditions: salmonella enterica subsp. enterica serovar typhimurium, read-out: Survival
[22] = Genotoxicity in Salmonella typhimurium TA1535 harboring pSK1002 assessed as survival at 0.063 mg/ml in absence of Sprague-Dawley rat liver S9 fraction after by SOS/umu assay relative to control; format: toxicity, organism-based; conditions: salmonella enterica subsp. enterica serovar typhimurium, read-out: Survival
[23] = Genotoxicity in Salmonella typhimurium TA1535 harboring pSK1002 assessed as survival at 0.125 mg/ml in absence of Sprague-Dawley rat liver S9 fraction after by SOS/umu assay relative to control; format: toxicity, organism-based; conditions: salmonella enterica subsp. enterica serovar typhimurium, read-out: Survival
[24] = Genotoxicity in Salmonella typhimurium TA1535 harboring pSK1002 assessed as umu gene induction at 0.063 mg/ml in presence of Sprague-Dawley rat liver S9 fraction after by SOS/umu assay relative to control; format: toxicity, organism-based; conditions: salmonella enterica subsp. enterica serovar typhimurium, read-out: FC
[25] = Genotoxicity in Salmonella typhimurium TA1535 harboring pSK1002 assessed as umu gene induction at 0.001 mg/ml in absence of Sprague-Dawley rat liver S9 fraction after by SOS/umu assay relative to control; format: toxicity, organism-based; conditions: salmonella enterica subsp. enterica serovar typhimurium, read-out: FC
[26] = system: Plasmodium falciparum; test: Antiplasmodial activity against multidrug-resistant Plasmodium falciparum FCR-3 by [3H]-hypoxanthine incorporation assay; format: functional, organism-based, FCR-3/Gambia; conditions: Plasmodium falciparum, FCR-3/Gambia; how it was run: as §1
[27] = Genotoxicity in Salmonella typhimurium TA1535 harboring pSK1002 assessed as survival at 0.002 mg/ml in presence of Sprague-Dawley rat liver S9 fraction after by SOS/umu assay relative to control; format: toxicity, organism-based; conditions: salmonella enterica subsp. enterica serovar typhimurium, read-out: Survival
[28] = Genotoxicity in Salmonella typhimurium TA1535 harboring pSK1002 assessed as survival at 0.002 mg/ml in absence of Sprague-Dawley rat liver S9 fraction after by SOS/umu assay relative to control; format: toxicity, organism-based; conditions: salmonella enterica subsp. enterica serovar typhimurium, read-out: Survival
[29] = Genotoxicity in Salmonella typhimurium TA1535 harboring pSK1002 assessed as survival at 0.016 mg/ml in absence of Sprague-Dawley rat liver S9 fraction after by SOS/umu assay relative to control; format: toxicity, organism-based; conditions: salmonella enterica subsp. enterica serovar typhimurium, read-out: Survival
[30] = Genotoxicity in Salmonella typhimurium TA1535 harboring pSK1002 assessed as survival at 0.001 mg/ml in absence of Sprague-Dawley rat liver S9 fraction after by SOS/umu assay relative to control; format: toxicity, organism-based; conditions: salmonella enterica subsp. enterica serovar typhimurium, read-out: Survival
[31] = Genotoxicity in Salmonella typhimurium TA1535 harboring pSK1002 assessed as survival at 0.016 mg/ml in presence of Sprague-Dawley rat liver S9 fraction after by SOS/umu assay relative to control; format: toxicity, organism-based; conditions: salmonella enterica subsp. enterica serovar typhimurium, read-out: Survival
[32] = Genotoxicity in Salmonella typhimurium TA1535 harboring pSK1002 assessed as umu gene induction at 0.008 mg/ml in absence of Sprague-Dawley rat liver S9 fraction after by SOS/umu assay relative to control; format: toxicity, organism-based; conditions: salmonella enterica subsp. enterica serovar typhimurium, read-out: FC
[33] = Genotoxicity in Salmonella typhimurium TA1535 harboring pSK1002 assessed as survival at 0.063 mg/ml in presence of Sprague-Dawley rat liver S9 fraction after by SOS/umu assay relative to control; format: toxicity, organism-based; conditions: salmonella enterica subsp. enterica serovar typhimurium, read-out: Survival
[34] = Genotoxicity in Salmonella typhimurium TA1535 harboring pSK1002 assessed as survival at 0.001 mg/ml in presence of Sprague-Dawley rat liver S9 fraction after by SOS/umu assay relative to control; format: toxicity, organism-based; conditions: salmonella enterica subsp. enterica serovar typhimurium, read-out: Survival
[35] = Genotoxicity in Salmonella typhimurium TA1535 harboring pSK1002 assessed as umu gene induction at 0.063 mg/ml in absence of Sprague-Dawley rat liver S9 fraction after by SOS/umu assay relative to control; format: toxicity, organism-based; conditions: salmonella enterica subsp. enterica serovar typhimurium, read-out: FC
[36] = Genotoxicity in Salmonella typhimurium TA1535 harboring pSK1002 assessed as survival at 0.031 mg/ml in absence of Sprague-Dawley rat liver S9 fraction after by SOS/umu assay relative to control; format: toxicity, organism-based; conditions: salmonella enterica subsp. enterica serovar typhimurium, read-out: Survival

| Compound | selectivity ratio [1] | viability at 0.008 mg/ml [2] [%] | fold induction at 0.004 mg/ml [3] | viability at 0.008 mg/ml [4] [%] | viability at 0.031 mg/ml [5] [%] | fold induction at 0.125 mg/ml [6] | fold induction at 0.031 mg/ml [7] | fold induction at 0.004 mg/ml [8] | fold induction at 0.016 mg/ml [9] | fold induction at 0.002 mg/ml [10] | viability at 0.125 mg/ml [11] [%] | fold induction at 0.031 mg/ml [12] | CC50 [13] [µM] | fold induction at 0.002 mg/ml [14] | fold induction at 0.125 mg/ml [15] | fold induction at 0.016 mg/ml [16] | fold induction at 0.008 mg/ml [17] | viability at 0.004 mg/ml [18] [%] | IC50 [19] [µM] | fold induction at 0.001 mg/ml [20] | also measured |
| --- | --- | --- | --- | --- | --- | --- | --- | --- | --- | --- | --- | --- | --- | --- | --- | --- | --- | --- | --- | --- | --- |
| O=[N+]([O-])c1ccccc1N1CCN(CCC(O)c2ccc(F)c3ccccc23)CC1 (configuration not stated) | 8 | 89.5 | 1.2 | 87.9 | 63.2 | 1.3 | 1.9 | 0.9 | 2 | 0.7 | 76.2 | 1.5 | 19.9 | 0.9 | 0.5 | 1.9 | 1 | 92.2 | 0.92 | 1.4 | viability at 0.004 mg/ml [21]: 106%; viability at 0.063 mg/ml [22]: 118%; viability at 0.125 mg/ml [23]: 174%; fold induction at 0.063 mg/ml [24]: 1.4; fold induction at 0.001 mg/ml [25]: 1.1; IC50 [26]: 2.62 µM; viability at 0.002 mg/ml [27]: 84.3%; viability at 0.002 mg/ml [28]: 111%; viability at 0.016 mg/ml [29]: 50.6%; viability at 0.001 mg/ml [30]: 100%; viability at 0.016 mg/ml [31]: 64.5%; fold induction at 0.008 mg/ml [32]: 1.7; viability at 0.063 mg/ml [33]: 63.8%; viability at 0.001 mg/ml [34]: 77.8%; fold induction at 0.063 mg/ml [35]: 0.8; viability at 0.031 mg/ml [36]: 66.8% |
| O=[N+]([O-])c1ccc(N2CCN(CCC(O)c3ccc(F)c4ccccc34)CC2)cc1 (configuration not stated) | 7 | 118 | 0.9 | 84.2 | 122 | 0.5 | 0.5 | 1.2 | 1.1 | 0.9 | 128 | 0.8 | 12.5 | 0.8 | 0.6 | 0.5 | 0.6 | 109 | 4.74 | 0.8 | viability at 0.004 mg/ml [21]: 84.9%; viability at 0.063 mg/ml [22]: 124%; viability at 0.125 mg/ml [23]: 145%; fold induction at 0.063 mg/ml [24]: 0.5; fold induction at 0.001 mg/ml [25]: 0.5; IC50 [26]: 1.71 µM; viability at 0.002 mg/ml [27]: 107%; viability at 0.002 mg/ml [28]: 87%; viability at 0.016 mg/ml [29]: 83.8%; viability at 0.001 mg/ml [30]: 88%; viability at 0.016 mg/ml [31]: 117%; fold induction at 0.008 mg/ml [32]: 1.3; viability at 0.063 mg/ml [33]: 118%; viability at 0.001 mg/ml [34]: 110%; fold induction at 0.063 mg/ml [35]: 0.7; viability at 0.031 mg/ml [36]: 105% |
